Screening data: PubChem BioAssay, several laboratories
SKN-1 inh – blocks SKN-1 activity in C. elegans; C. elegans VP596 Pgst-4::GFP/RFP ratio, acrylamide-induced, 24 h; inhibition, % at 21.8 µM; 360,000 tested, 0.49% active;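 active means interference check ratio from 0.5 to 1.5 plus GFP to RFP signal ratio inhibition reaching or exceeding a fixed threshold, cut at about 30% in these data, passing the limit was not always enough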
NR2E3 ag-1 – NR2E3 (human) agonism | Q9Y5X4 | inhibition of corepressor binding, % at 4.78 µM | GST-NR2E3/biotin-RetCOR TR-FRET, 1536-well | 320,000 tested, 0.12% active | AID 2300;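 active means percent inhibition above the cutoff of mean plus 3 SD of all tested compounds, set per screening campaign, cut at about 20% in these data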
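System: GST-tagged NR2E3 plus biotinylated RetCOR corepressor; Amount: 1.35 nM GST-tagged NR2E3 final; Dosing: single nominal compound dose of 4.8 µM; Schedule: 5 h incubation at 4 °C; Technique: TR-FRET with europium anti-GST and streptavidin-D2, 340 nm excitation; Controls: biotin wells as high control, 0.6% DMSO wells as low control.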
PG9 Ab binder – binds the HIV-1 gp120 antibody PG9 | TR-FRET gp120-PG9 antibody binding | inhibition, % at 6.7 µM | 360,000 tested, 0.43% active | AID 624416; in the data active means inhibition above about 8.5%
Rev-erbA mod – modulates human Rev-erb alpha binding to DNA; P20393; AID 1259318; Rev-erbα–FITC-DNA binding, fluorescence polarization, 90 min; 370,000 tested, 0.79% active; activity, % at 10 µM;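 active means activity above about 14%, limit read from the data; passing the limit was not always enough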
Target sequence (P20393 whole entry, looked up): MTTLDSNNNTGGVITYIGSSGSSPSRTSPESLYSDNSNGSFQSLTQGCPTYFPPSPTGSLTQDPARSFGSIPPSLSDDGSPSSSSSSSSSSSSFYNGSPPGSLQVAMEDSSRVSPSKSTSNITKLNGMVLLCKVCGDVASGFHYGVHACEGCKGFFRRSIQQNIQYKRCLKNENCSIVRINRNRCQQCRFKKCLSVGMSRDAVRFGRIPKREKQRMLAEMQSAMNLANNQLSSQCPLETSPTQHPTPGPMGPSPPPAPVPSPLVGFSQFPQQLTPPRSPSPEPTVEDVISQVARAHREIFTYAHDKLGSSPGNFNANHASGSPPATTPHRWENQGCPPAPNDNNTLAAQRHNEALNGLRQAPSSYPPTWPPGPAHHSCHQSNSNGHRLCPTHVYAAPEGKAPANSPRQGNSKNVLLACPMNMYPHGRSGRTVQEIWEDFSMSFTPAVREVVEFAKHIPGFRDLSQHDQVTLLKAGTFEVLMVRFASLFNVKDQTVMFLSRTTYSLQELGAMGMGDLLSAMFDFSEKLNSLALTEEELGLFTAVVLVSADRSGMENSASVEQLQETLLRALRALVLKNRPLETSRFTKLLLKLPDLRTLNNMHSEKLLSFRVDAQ
MT1-MMP act inh – inhibitors of human MT1-MMP activation. 360,000 tested, 0.061% active. GFP/RFP ratio change, % at 20 µM. HT1080 RFP-PRO-GFP cells, GFP/RFP ratio fluorescence, overnight; percent of plate control window, DMSO zero. P50281;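 active means GFP/RFP ratio change of at least 30% with cell ATP level not reduced by more than half and red fluorescence within 50% of control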
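Test system: HT1080 cells expressing an RFP-PRO-GFP fluorescent reporter construct / Compound dosing: single-point 20 µM compound, 1% DMSO / Schedule: cells overnight before dosing, compound overnight, 37 °C, 5% CO2 / Evaluation: GFP/RFP fluorescence ratio / Control set: DMSO and RFP-L50D-GFP cell wells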
NR2E3 ag-2 – activates human NR2E3 receptor; AID 602229; inhibition of corepressor binding, % at 3.98 µM; 360,000 tested, 0.35% active; Q9Y5X4; CHO-S Gal4-NCOR/VP16-NR2E3 two-hybrid, luciferase;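 active means inhibition above the mean of all tested compounds plus 3 SD, cut at about 70% in these data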;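 further: higher means lower luciferase signal from less NR2E3 corepressor binding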
NR1D1 mod conf – Rev-erb alpha (human) modulation, hit confirmation; shares compounds with Rev-erbA mod; Rev-erb alpha FITC-DNA binding, fluorescence polarization, 90 min; activation, % at 25 µM; 3,000 tested, 61% active;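 active means activation at or above a set limit, or at least 3 SD above the negative control mean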
RORg counter – affects RORgamma DNA binding in a Rev-erb alpha counter-screen; shares compounds with Rev-erbA mod; purified RORgamma protein-FITC-DNA binding, fluorescence polarization; IC50, µM; 910 tested, 8% active;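 active means Compounds whose fitted half-maximal concentration for disrupting protein-DNA binding is below 10 micromolar; the record names Rev-erb in its text, so the target is in doubt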
Numbers stand for hits; – = inactive; · = no result given. Shown are actives, neighbours in structure and some others; about 1.9% of the full set was active somewhere.

SMILES	SKN-1 inh	NR2E3 ag-1	PG9 Ab binder	Rev-erbA mod	MT1-MMP act inh	NR2E3 ag-2	NR1D1 mod conf	others
CCCCN(CCCC)c1nc2ccccc2nc1C(C#N)C(=O)NCCCOC (stereo unspecified)	–	–	–	69	–	–	–
COc1cccc(C(=O)CSc2nnc(-c3cc(OC)cc(OC)c3)o2)c1	–	–	–	27	–	–	36	RORg counter=–
COc1cccc(CNC(=O)[C@H]2CCCN2C(=O)C2CCCN2C(=O)c2ccc(OC)c(F)c2)c1 (stereo partly specified)	·	·	–	–	·	·	·
c1ccc(Sc2cnc3ccccc3n2)cc1	–	–	–	19.5	–	–	21.6
O=c1oc2c3c4c(cc2c(C(F)(F)F)c1CCN1CCOCC1)CCCN4CCC3	–	–	–	52	–	–	63	RORg counter=–
COc1ccccc1NC(=O)c1sc2ncn(Cc3cccc(C)c3)c(=O)c2c1C	–	–	–	55	–	–	54	RORg counter=1.1
COc1cc2ccccc2cc1C(=O)Nc1ccc(Br)cn1	–	·	–	36	–	–	28
N#CC(C(=O)NCCc1ccccc1)c1nc2ccccc2nc1N1CCCCC1 (stereo unspecified)	–	–	–	36	–	–	–
COc1ccccc1NS(=O)(=O)c1ccc2oc(SCc3ccc(F)cc3)nc2c1	–	–	–	–	–	–	·
COc1cc(-c2nc3sc(C)c(C)c3c(=O)o2)cc(OC)c1OC	–	–	–	31.3	–	–	–
COc1ccc(Nc2cc3n(c(=O)n2)CCc2cc(OC)c(OC)cc2-3)cc1	–	–	–	–	–	–	·
Cc1ccc(S(=O)(=O)N2CCN(c3ncnc4scc(-c5ccc(F)cc5)c34)CC2)cc1	–	–	–	23.6	–	–	–
CCOc1cc2[nH]c(=S)n(CCC(=O)NCc3ccco3)c(=O)c2cc1OCC	–	–	–	27	–	–	–
CCOC(=O)[C@@H]1CSCCS(=O)(=O)N1Cc1ccccc1	·	·	·	–	·	·	·
COc1ccccc1NS(=O)(=O)c1ccc2oc(SCC(C)=O)nc2c1	–	–	–	–	–	–	·
CCOC(=O)[C@]12CCCC=C1N(CCCOC)C(=O)[C@@H]2CC(=O)NCC1CCCCC1	·	·	·	–	·	·	·
COC(=O)c1c(N)[nH]c(C(=O)c2ccccc2)c1-c1ccc(Cl)cc1	–	·	–	–	–	–	·
Cc1cc(Br)cn2c(Cc3ccccc3)c(-c3ccc(Cl)cc3)nc12	–	·	–	25	–	–	12
CCCCc1c(-c2ccccc2OC)ncn1Cc1cccc(C)c1	·	·	–	–	·	·	·
CCSc1nc2sc3c(c2c(=O)[nH]1)CC(C)(CC)OC3 (stereo unspecified)	–	–	–	–	–	–	·
CCN1C(=O)/C(=C\N2CCN(c3ccc(F)cc3)CC2)SC1=S	–	–	–	213	–	–	251	RORg counter=–
Cn1c(=O)c(Nc2ccc(O)cc2)c2c3c(cccc31)C(=O)c1ccccc1-2	–	–	–	175	–	–	157	RORg counter=–
COc1ccccc1Cc1c(C(C)(C)C)nc2c(C)cc(Br)cn12	·	·	–	–	·	·	·
COc1cc2c(c(OC)c1OC)[C@@]1(c3ccccc3)CCCCC[C@H]1[C@@H]2NC(=O)C(F)(F)F	·	·	–	13.1	·	·	–
NS(=O)(=O)c1ccc(N=Nc2c(O)ccc3ccccc23)cc1	–	–	–	–	–	–	·
SMILES	SKN-1 inh	NR2E3 ag-1	PG9 Ab binder	Rev-erbA mod	MT1-MMP act inh	NR2E3 ag-2	NR1D1 mod conf	others
COC(=O)Cn1c(=NC(=O)c2nc3ccccc3s2)sc2cc(S(N)(=O)=O)ccc21	–	–	–	39	–	–	23
Cn1c(/C(C#N)=C(\O)c2cc(Cl)sc2Cl)nc2ccccc21	–	–	–	–	–	–	·
COC(=O)[C@]12C[C@H](CC(=O)NCc3ccccc3)C(=O)N(CCC3=CCCCC3)C1=C[C@H](C1CCCC1)O[C@@H]2C	·	·	·	–	·	·	·
COc1ccc(-c2csc3nc(-c4ccc(C)cc4)oc(=O)c23)cc1OC	–	–	–	27.4	–	–	–
O=S(=O)(c1ccc(Br)cc1)N1CCN(c2cc(-c3ccccc3)nc3ncnn23)CC1	–	–	·	30.1	–	–	26.1
CN(Cc1nc2ccccc2c(=O)[nH]1)C(=O)c1cc(-c2ccc(Br)cc2)nc2ccccc12	–	·	–	36.1	–	–	23.3
O=C(Nc1nccs1)c1ccc(CSc2ccccc2)o1	–	–	–	–	–	–	·
O=C(Nc1cccc([N+](=O)[O-])c1)NC1CCCCN(Cc2ccc(Cl)cc2)C1=O (stereo unspecified)	·	·	·	–	·	·	·
O=C1NC(Cc2ccccc2)c2nc3ccc(Cl)cc3c(=O)n2-c2cc3ccccc3cc21 (stereo unspecified)	–	·	–	22	–	–	–
Cc1nc(C)c(-c2ccc(SCC(=O)Nc3cccc(Cl)c3C)nn2)s1	–	–	–	16	–	–	–
COc1ccc(-c2cc3ccccc3oc2=O)cc1	–	–	–	–	–	–	·
COc1cccc(C(=O)CSc2nnc(-c3cccs3)o2)c1	–	–	–	–	–	–	·
Cc1cccn2c(=O)c3cc(C(=O)N4COCC4(C)C)n(Cc4ccccc4)c3nc12	–	–	–	31.2	–	–	–
O=C1NC(Cc2ccc(O)cc2)c2nc3ccc(Cl)cc3c(=O)n2-c2cc3ccccc3cc21 (stereo unspecified)	–	·	–	–	–	–	·
O=C(O)C(O)[C@H](O)[C@H](O)[C@H](O)[C@H](O)CO (stereo partly specified)	·	·	·	–	·	·	·
O=C(NCc1ccco1)c1ccccc1NS(=O)(=O)c1ccc(Cl)s1	–	–	–	–	–	–	·
COC(=O)Oc1ccc(/C=N/NC(=O)CN(c2ccccc2Br)S(C)(=O)=O)cc1OC	–	–	–	–	–	–	·
Cc1ccc2c(COC(=O)c3n[nH]c4ccccc34)cc(=O)oc2c1	–	–	–	17	–	–	–
Cc1ncc(N=Nc2ccccc2Cl)c(-c2ccccc2)n1	–	–	–	–	–	–	·
O=C(CSc1nc2ccccc2s1)Nc1ccc(N2CCOCC2)c(Cl)c1	–	–	–	–	–	–	·
CN1/C(=C\C=C2/C(=O)Oc3ccccc3C2=O)C(C)(C)c2ccccc21	·	–	–	59	·	·	53	RORg counter=–
C[C@@H]1CN(c2ccc(N3CCNC[C@H]3C)cc2C#N)C[C@H](C)O1	·	·	–	–	·	·	·
CCN=C1S/C(=C\c2ccc(N3CCOCC3)cc2C)C(=O)N1CC	–	–	–	–	–	–	·
Cc1cc(-c2nnc3sc(-c4ccc(Cl)cc4Cl)nn23)n[nH]1	–	–	–	45	–	–	40	RORg counter=–
